# APP transl inh – APP translation inhibition | SH-SY5Y APP 5'UTR-luciferase reporter, luminescence | inhibition, % at 2 µM | AID 1285 | actives 0.82% (n = 190,000);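 active = inhibition above a set limit, derived from the sample mean plus 3 SD, cut at about 45% in these data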
# MT stabilizer – stabilizes microtubules in HeLa cells. HeLa tubulin immunostaining HCS, 24 h; share of cells brighter than vehicle mean+2SD. % tubulin-high responders, % at 10 µM. actives 0.83% (n = 200,000). AID 2205;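 active = plate Z-score above 3 for both tubulin-high and condensed-nucleus cell shares, with cell loss under 80%, at 10 µM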;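 note: anti alpha tubulin signal scored within the nucleus-defined area of each cell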
# Ba/F3 V617F tox – reduce viability of Ba/F3 cells dependent on JAK2V617F; Ba/F3 EpoR-JAK2V617F viability, ATP luminescence; inhibition, % at 5.6 µM; actives 1.1% (n = 220,000);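 active = inhibition above the campaign mean plus 3 SD over all tested compounds, cut at about 24% in these data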;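 note: cytokine-independent growth of Ba/F3 cells driven by EpoR plus mutant JAK2; 0% = DMSO-treated cells and 100% = JAK inhibitor I control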
# b-catenin transl – beta-catenin nuclear translocation modulation. nuclear translocation activity, % at 5 µM. AID 1665. actives 0.3% (n = 190,000). HeLa beta-catenin nuclear translocation, immunofluorescence imaging;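 active = nuclear translocation activity above 50% at 5 µM, with a well cell count of 50 or more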;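 note: per-cell ratio of nuclear to cytoplasmic median beta-catenin stain intensity; plate controls were DMSO negative control for no effect and GSK-3 inhibitor IX positive control for full effect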
#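 assay system = human HeLa cells, endogenous beta-catenin | times = compound treatment 24 h, 37°C, 5% CO2 | detection = Anti-beta-catenin immunofluorescence on PFA-fixed, Triton-permeabilized cells, DAPI nuclei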
# IEC-6 cytotox – IEC-6 cytotoxicity, counter-screen for KLF5 inhibitors. luminescence viability. AID 1825. actives 0.78% (n = 290,000). inhibition, % at 5 µM; in the data active = inhibition above about 22%;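 note: 0% = plate median of test compound wells and 100% = cytotoxic reference compound wells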
# BaF3 parental – parental Ba/F3 viability inhibition as JAK2V617F counter-screen; CellTiter-Glo ATP luminescence; actives 1.1% (n = 220,000); inhibition, % at 5.6 µM;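 active = inhibition above a per-campaign cutoff, the mean inhibition of all tested compounds plus 3 SD, cut at about 27% in these data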;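 note: 0% = DMSO wells and 100% = JAK Inhibitor I control wells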
# Starred values were filed as active, the others as inactive; x = no result given. Sampled rows, rich in hits. Any-hit rate of the full collection: about 2.2%.
SMILES,APP transl inh,MT stabilizer,Ba/F3 V617F tox,b-catenin transl,IEC-6 cytotox,BaF3 parental
Cc1ccc(S(=O)(=O)/N=C2\C=C(Nc3cccc(C(=O)O)c3)C(=O)c3ccccc32)c(C)c1,x,x,x,x,8,x
CC(=O)Nc1ccc(S(=O)(=O)N2CCN(c3cccc(C)c3C)CC2)cc1,-6,14*,2,5,5,8
COc1ccc(/C=N/NC(=O)c2ccccc2Cl)cc1CSc1nc2ccccc2s1,6,17,-2,332*,16,3
Cc1ccc(COc2ccc(CNCCCN3CCCCCC3=O)cc2)cc1,x,x,x,x,0,x
COc1ccc(/C=C2\C(=O)NCC(=O)N2C)cc1,x,x,x,x,2,x
CCCCOc1ccccc1C1CC(=O)NC2=C1C(=O)CCC2 (centres undefined),88*,48*,82*,109*,84*,83*
CCCC(=O)Oc1ccc(C2NC(=O)c3ccccc3O2)cc1OC (centres undefined),x,x,x,x,-5,x
COC(=O)c1cccc(NC(=O)CSc2nnc(C3CC3)n2C)c1,x,x,x,x,-1,x
Cc1cc(C)c[n+](C(C)C(=O)c2ccc(-c3ccccc3)cc2)c1 (centres undefined),6,2,66*,3,-2,65*
CN(C)c1ccc(-c2n[nH]c(=S)n2-c2ccccc2)cc1,-10,5,0,0,-6,3
CCCN1CCC(NC(=O)Nc2cc(Cl)ccc2OC)CC1,0,3,1,-5,5,90*
Oc1[nH]c2ccc(Br)cc2c1N=NC(=S)N1CCOCC1,x,x,95*,1,88*,94*
COc1ccc(-n2c(-c3cc(-c4ccccc4)sc3N)n[nH]c2=S)cc1,x,x,0,0,2,-3
COc1ccc(OC)c(Nc2nc(NCCCN(C)C)nc(N)c2[N+](=O)[O-])c1,x,x,58*,-3,9,50*
COc1ccc(-n2c(-c3ccc(Cl)cc3)c[n+]3c2CCc2ccccc2-3)cc1,-8,3,84*,2,10,69*
CCCCNC(=O)Cn1c(=O)c2c(ncn2CC)n(Cc2ccccc2)c1=O,x,x,x,x,6,x
CCCn1c(=S)[nH]c2cc(C(=O)N3CCN(C4CCCCC4)CC3)ccc2c1=O,x,x,x,x,2,x
O=C(NCc1cccnc1)/C(=C\c1ccc(-c2ccc(Cl)c(Cl)c2)o1)S(=O)(=O)c1ccccc1,15,35*,-2,15,-6,2
CC(=O)c1cccc(NC(=O)c2ccccc2N(Cc2ccccc2)S(C)(=O)=O)c1,x,x,x,x,6,x
CCOc1cc(/C=N\NC(=O)c2ccc(NC(=O)C(C)(C)C)cc2)ccc1OC(=O)c1ccc(OC)cc1,94*,4,-4,-1,2,1
CSc1nc(C)c2c(n1)N(c1ccc(F)cc1)CC2,8,0,-2,-1,-1,16
COc1cccc(Sc2nc(-c3ccccc3)ncc2S(C)(=O)=O)c1,x,x,x,x,-2,x
Nc1[nH]n2c(=O)c3c(nc2c1N=Nc1ccc(Cl)cc1)CCCC3,4,21*,-4,4,2,-2
COc1ccc(OC)c(C2NC(=S)NC(C)=C2C(=O)Nc2ccccn2)c1 (centres undefined),-42,2,1,0,1,9
CCCC(=O)NC(c1ccc(OC)cc1)c1ccc2cccnc2c1O (centres undefined),82*,8.7*,54*,0,38*,66*
SMILES,APP transl inh,MT stabilizer,Ba/F3 V617F tox,b-catenin transl,IEC-6 cytotox,BaF3 parental
Nc1ccc(-c2nc3ccccc3s2)cn1,x,x,x,x,-4,x
COc1ccccc1NC(=O)c1csc(-n2nc(C)cc2C(F)(F)F)n1,-1,6,4,x,2,8
O=C1c2cccc3c([N+](=O)[O-])ccc(c23)C(=O)N1c1ccccn1,81*,2,21,11,7,10
CCCc1nc2nc(C)c(NS(=O)(=O)c3ccc(C(C)(C)C)cc3)c(=O)n2[nH]1,x,x,x,x,7,x
COc1ccc(C(=O)/C=C2/c3ccccc3CC(C)(C)N2C)cc1,48*,28*,4,x,13,4
Cc1cc(CN2C(=O)c3ccccc3C2=O)no1,4,14,3,-4,2,2
Nc1c(-c2ccccc2Cl)cnn1-c1cccc([N+](=O)[O-])c1,-32,3,1,2,2,46*
CC(C)N(C(=O)Cn1cc(S(=O)(=O)CC(=O)NCc2ccc(F)cc2)c2ccccc21)C(C)C,x,x,x,x,4,x
COc1ccc(-c2nc(-c3ccccc3)nc(N3CCN(C)CC3)c2C#N)cc1,13,28,1,x,4,6
O=C(NC(=S)Nc1ccc(Cl)cn1)C(c1ccccc1)c1ccccc1,-16,36*,3,1,0,4
CCn1c(C)[n+](Cc2ccccc2)c2ccc(Cl)cc21,16,3,28*,-1,-2,33*
CN(C)CCCN(C(=O)CCOc1ccccc1)c1nc2ccc(F)cc2s1,33,3,26*,-1,1,8
CN1C(=O)C(C)(C)c2cc(S(=O)(=O)NCC3CCC(C(=O)NCc4ccccc4)CC3)ccc21 (centres undefined),x,x,x,x,-7,x
CC(C)(C)OC(=O)N1CCC(c2c(C(=O)N3CCN(C(=O)c4ccco4)CC3)cnn2-c2ccc(F)cc2F)CC1,x,x,x,x,-6,x
C#CC[N+](CC)(CC)CC#Cc1cccc(Cl)c1,-1,2,73*,x,3,66*
CS(=O)(=O)c1nc(-c2ccccc2)cc(C(F)(F)F)n1,62*,5,1,2,7,7
COc1cc(Cn2c(-c3nonc3N)nc3ccccc32)ccc1C,90*,15,1,x,10,3
Nc1ccc(C(=O)N2CCCC2)cc1,-16,3,4,-2,-1,7
CN(C(=O)COC(=O)c1nc(Cl)c(Cl)c(Cl)c1Cl)C1CCS(=O)(=O)C1 (centres undefined),59*,2,-2,1,2,7
CCCc1cc(N2CCCC(C(=O)Nc3c(OC)cccc3OC)C2)n2ncnc2n1 (centres undefined),50*,3,-4,3,4,3
CC(C)C1C(C#N)=C(N)Oc2n[nH]c(-c3cccs3)c21 (centres undefined),-7,5,5,-6,4,10
CCCCc1cc(=O)oc2cc(C)cc(OCC(=O)N3C[C@H]4C[C@@H](C3)c3cccc(=O)n3C4)c12,x,x,x,x,10,x
COc1ccccc1N1CCN(Cc2ccc(O)c3ncccc23)CC1,90*,3,42*,2,1,37*
CCOc1ccc(N(CC(=O)Nc2ccc(C)cc2)S(=O)(=O)c2c(C)noc2C)cc1,-20,3,-2,0,-1,-1
O=C(Cn1nnc(-c2ccc(Cl)cc2)n1)NC1CC2CCC1C2 (centres undefined),-2,4,-3,0,4,94*
CC(=O)Nc1cccc(C(=O)Nc2ccccc2N2CCOCC2)c1,-3,32*,-2,-4,-4,-2
O=C(NNC(=O)C(c1ccccc1)c1ccccc1)c1ccccn1,55*,3,9,-1,55*,4
COc1ccc(NC(=O)c2c(N)no[n+]2[O-])c(OC)c1,15,3,-3,-1,-2,2
